Compound activity deposited in PubChem by SRMLSC.
PostGolgi ctrl: growth inhibition of yeast control strain, primary screen, counter-screen for post-Golgi transport modulator project; efflux-deficient yeast background strain, growth absorbance A615, 16 h; inhibition, % at 10 µM; 98,000 tested, 5% active; AID 738, 2007
Ecoli tolC: growth inhibitors of E. coli tolC mutant, primary screen, strain BW25113 ΔtolC::kan, 384-well. OD615. growth inhibition, % at 10 µM (by protocol). 65,000 tested, 2.2% active. AID 573, 2007;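 active = growth inhibition at or above a cutoff equal to the mean over every tested compound plus 3 SD, cut at about 60% in these data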;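 also: growth measured after 20 h incubation at 37 °C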
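Material: E. coli BW25113 ΔtolC::kan, tolC deletion mutant strain. Measure: percent growth inhibition. Schedule: 37 °C, 20 h exposure. Doses: single-point testing at 10 µM. Signal: A615 absorbance measurement. Buffer or medium: kanamycin-containing LB broth (50 µg/mL).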
PostGolgi yeast: phenotypic screen on post-Golgi transport, primary screen | post-Golgi transport phenotypic cell assay | inhibition, % at 10 µM | 98,000 tested, 0.9% active | AID 739, 2007;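 also: yeast cells grown in 1536-well plates; yeast grown about 18 h at 30C before absorbance read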
Ecoli WT expand: growth inhibitors of wild-type E. coli, primary screen, strain BW25113, expanded library, OD600. 98,000 tested, 0.15% active. growth inhibition, % at 100 µM. OD600 absorbance;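 active = growth inhibition above about 50% at one test dose, limit read from the data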;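 also: growth measured after 20 h incubation at 37 °C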
* = called active by the depositor; · = no result given. Only some compounds are listed: those with a hit (about 6.3% of all), similar ones and a draw of the others. Rule as the data show it, unless noted: active = inhibition above about 30%; inactive = the rest.

SMILES	PostGolgi ctrl	Ecoli tolC	PostGolgi yeast	Ecoli WT expand
Cc1ccc(C)c(N2CCN(C(=O)c3cc4sccc4n3C)CC2)c1	35.7*	76.3*	-1.7	-6.0
O=C(c1ccc(C#CC2(O)CCCCC2)cc1)N1CCN(Cc2ccccc2)CC1	30.4*	·	9.5	1.0
CCOC(=O)/C=C1\NC(=O)C(C)S1 (stereo unspecified)	7.0	·	-5.2	5.0
Cn1cccc1/C=N/n1c(-c2ccc(C(C)(C)C)cc2)n[nH]c1=S	36.8*	·	18.5	4.0
CCC(C)Nc1nc2c(c(=O)n(C)c(=O)n2C)n1Cc1ccc(F)cc1 (stereo unspecified)	35.4*	19.2	-6.8	1.0
CC(C)Cn1[nH]c2c3c(ccc2c1=O)C(=O)c1ccccc1C3=O	25.0	·	11.7	-7.0
O=C(Nc1sc2c(c1C(=O)O)CCC2)c1ccccc1	20.6	·	26.3	-9.0
CCn1c(NN)nc2sc3c(c2c1=O)CCC3	11.0	·	22.2	-1.0
COc1ccc(CNc2nc3c(c(C(F)(F)F)n2)CCCCC3)cc1	38.9*	49.5	-5.7	-5.0
COc1nc(N2CCCCCC2)nc(N2CCCCCC2)n1	32.3*	42.4	22.7	2.0
CC(NC(=O)Cc1ccccc1)c1nc2ccccc2[nH]1 (stereo unspecified)	32.6*	-6.8	-3.0	-10.0
COc1ccc(Cc2nn3c(-c4ccccc4Br)nnc3s2)cc1	44.8*	43.5	1.5	-10.0
O=c1c2ccccc2nc(-c2ccc(Br)cc2)n1Cc1ccccc1	52.3*	·	8.5	-12.0
CCOC(=O)C1CCCCN1C(=O)CCc1c(C)nc2cc(-c3ccccc3)nn2c1C (stereo unspecified)	77.4*	16.9	3.4	-4.0
COc1ccc2[nH]cc(CCN=C3SCC(=O)N3C)c2c1	5.2	-2.3	-1.2	-2.0
CCCS(=O)(=O)N1CCCC(C(=O)NCCCN(C)Cc2ccccc2)C1 (stereo unspecified)	38.9*	-33.0	5.0	1.0
O=c1c(-c2nnc(SCc3ccc(Cl)cc3Cl)o2)cccn1Cc1ccccc1	66.0*	·	-1.3	-21.0
Cc1cc(NC(=O)CSc2nnc(C3COc4ccccc4O3)o2)no1 (stereo unspecified)	42.1*	-19.8	0.7	-17.0
CC(=O)c1sc(NC(=O)C=C(C)C)nc1C	13.9	-13.2	-7.2	1.0
COc1ccc(Cn2c(CCCO)nc3ccccc32)cc1OC	6.4	4.3	20.1	0.0
Clc1cccc(Cl)c1CSc1cc2c(nn1)-c1ccccc1CC2	4.5	·	-2.4	-18.0
CC(C)OC(=O)CSc1nnc(-c2ccc(Cl)cc2Cl)o1	9.1	11.1	12.1	-10.0
Cn1cnc2c1c(=O)n(Cc1ccccc1)c(=O)n2C	-6.8	-10.2	-7.4	5.0
CC(=O)c1ccc(NC(=O)C2CCCN2S(=O)(=O)c2cccc3cccnc23)cc1 (stereo unspecified)	31.3*	1.8	4.6	6.0
O=c1cc2c(nn1Cc1c(Cl)cccc1Cl)-c1ccccc1CC2	31.8*	·	15.5	-7.0
SMILES	PostGolgi ctrl	Ecoli tolC	PostGolgi yeast	Ecoli WT expand
CC(C)(C)NC(=O)NC(=O)CN1CCN(c2ncc(C(F)(F)F)cc2Cl)CC1	32.1*	·	-2.9	1.0
COc1ccc2[nH]c3c(NCCN(C(C)C)C(C)C)ncnc3c2c1	5.2	-5.6	2.1	12.0
COc1ccc(CN(C(=O)CNC(=O)c2ccco2)C(C(=O)NC2CCCC2)c2ccco2)cc1 (stereo unspecified)	38.8*	-3.0	-9.0	1.0
COC(=O)c1[nH]c2ccc(C)cc2c1NC(=O)CN1CCN(c2ccccc2)CC1	19.6	-12.7	11.6	23.0
O=C(COc1ccccc1)Nc1ccccc1N1CCN(c2ccccc2)CC1	1.1	-7.6	-2.7	-2.0
COc1ccc(CCn2nnnc2C(CC(C)C)N2CCN(c3ncccn3)CC2)cc1OC (stereo unspecified)	-2.7	-0.6	-10.2	-4.0
CCOC(=O)c1ccc(COC(=O)c2nonc2N)cc1	2.9	-21.6	-2.3	2.0
Cn1c(N2CCOCC2)nc2c1c(=O)n(Cc1ccc(Cl)c(Cl)c1)c(=O)n2C	40.2*	4.7	-9.9	-3.0
CCCCCn1c(CN2CCN(c3cccc(Cl)c3)CC2)nc2c1c(=O)n(C)c(=O)n2C	·	62.4*	·	·
CC(C)Cn1c(-c2ccc(F)cc2)n[nH]c1=S	22.4	3.5	-6.0	5.0
Cc1ccc(-c2nc3cc(NS(=O)(=O)c4ccc(C)cc4)ccc3o2)cc1	58.8*	·	14.3	-13.0
COC(=O)c1sc(NC(=O)Cc2cccs2)nc1C	4.1	13.1	4.4	5.0
Cn1c(N2CCCC2)nc2c1c(=O)n(Cc1ccc(F)cc1)c(=O)n2C	10.8	-7.2	-0.3	-4.0
COc1ccc(NC(=O)C(=O)N2N=C(C(C)C)CC2(O)C(F)(F)F)cc1 (stereo unspecified)	-6.8	·	-4.9	-10.0
CC1(C(=O)c2ccccc2)C2c3c(ccc4ccccc34)OC(=O)C21C(=O)N1CCOCC1 (stereo unspecified)	46.4*	·	6.0	-4.0
CCC(=O)Nc1cccc(C(=O)/C=C/c2cc(Br)ccc2OC)c1	80.6*	·	4.5	-13.0
CCCC(C)NC(=O)c1ccc(C2SCC(=O)N2Cc2ccco2)cc1 (stereo unspecified)	8.4	·	1.4	13.0
O=C(c1ccccc1)N1CCN(c2ncnc3sc4c(c23)CCC4)CC1	5.5	·	21.6	5.0
CCc1cccc(Nc2cc(C)nc3nc(C)nn23)c1	0.0	-2.2	0.5	-12.0
CCCc1ccc(-c2c(C)sc(N)c2C#N)cc1	43.1*	·	5.2	-2.0
O=C(CCCc1nc(-c2ccc(Cl)cc2)no1)Nc1cccnc1	88.3*	27.0	53.6*	9.0
COc1ccc(Cn2c(SCc3ccc(C)cc3)nc3cc(OC)c(OC)cc3c2=N)cc1Cl	67.5*	·	32.5*	-6.0
Cc1cc([N+](=O)[O-])ccc1NC(=S)NC(=O)Cc1ccccc1	30.1*	·	-8.0	-7.0
NC(=O)C1(N2CCCCC2)CCN(c2nc(-c3ccc(Br)cc3)cs2)CC1	60.4*	·	6.0	0.0
CCOC(=O)COc1c(Br)cc(/C=C2\SC(=O)N(CC(=O)N3CCCC3)C2=O)cc1OC	6.1	·	4.7	3.0
SMILES	PostGolgi ctrl	Ecoli tolC	PostGolgi yeast	Ecoli WT expand
COC(=O)c1ccsc1NC(=O)c1ccc2c(c1)OCCO2	·	6.1	·	·
Clc1cc(Br)ccc1OCCn1ccnc1	8.2	21.2	9.3	39.0
Cc1cc(-c2ccccc2)nc(Oc2ccc(C(C)(C)C)cc2)c1S(C)(=O)=O	63.4*	·	6.9	-11.0
Cc1cccc(-c2c3c(=O)n(C)c(=O)n(C)c3c3c(C)cc(C)nn23)c1	·	6.8	·	·
FC(F)Oc1cccc2cccnc12	0.5	-16.6	-0.7	6.0
Cc1ccc(S(=O)(=O)c2c(N)n(/N=C/c3ccco3)c3nc4ccccc4nc23)cc1C	19.7	20.2	-5.8	-17.0
Cc1cc(C)c(C)c(OCCCCn2cnc3ccccc3c2=O)c1	37.3*	·	-6.0	0.0
CC(C)(Oc1ccc(Cl)cc1)C(=O)OCC(=O)N1CCCC1	7.3	16.8	3.3	-9.0
CC(=O)Nc1ccc(S(=O)(=O)N2CCN(c3cccc(C)c3C)CC2)cc1	50.6*	22.4	2.2	-1.0
Cc1ccccc1N1C(=O)C(Cl)=C(N2CCCCCC2)C1=O	40.4*	41.4	-3.5	4.0
O=C(c1cc2ccccc2o1)c1cccs1	31.3*	22.4	-2.0	2.0
